Bioassay records (PubChem)
SR-BI DiI inh = inhibitors of mouse SR-BI mediated HDL lipid uptake | Q61009 | 0.96% of 320,000 active | ldlA[mSR-BI] CHO cells, DiI-HDL uptake fluorescence, 3 h | inhibition, % at 12.5 µM;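 active = mean replicate inhibition of at least 70% and a set share of replicates each scoring 70 or more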;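 also: 0% = median of neutral control wells and 100% = median of positive control wells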
PKA-R2B activ = activates the human PKA-R2B holoenzyme complex. P22694+P31323. PKA-R2B holoenzyme dissociation, Cy5-IP20 fluorescence polarization; R2B truncated from residue 108, S112A mutant; 0% DMSO only, 100% 113 µM cGMP. activation, % at 11.4 µM. 0.079% of 340,000 active. AID 504700;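 active = activation above a cutoff set at the mean over all compounds plus 3 SD, cut at about 18% in these data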;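 also: higher means more holoenzyme dissociation and a rise in polarization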
PKA-R1A activ = PKA-R1A complex activation; activation, % at 11.4 µM; PKA-R1A dissociation, Cy5-IP20 fluorescence polarization; scaled: DMSO 0%, 113 µM cGMP 100%; P00514+P68181; 0.083% of 340,000 active;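 active = percent activation above the mean of all tested compounds plus 3 SD, cut at about 19% in these data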;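 also: higher means more PKAc released from R1A so a rise in polarization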
SR-BI uptake up = SR-BI HDL lipid transfer activation | CHO ldlA[mSR-BI] cells, DiI-HDL uptake fluorescence, 3 h; 100 = double the neutral-control signal | activation, % at 12.5 µM | 0.096% of 320,000 active;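 active = mean replicate activation of at least 60% and every replicate at or above 60%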;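 also: 0% = median plate neutral-control signal and 100% = twice that signal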
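Assay system: LDL receptor-deficient CHO ldlA cells overexpressing murine SR-BI / Medium: BSA-supplemented, HEPES-buffered Ham's F12, pH 7.4 / Probe or stimulus: DiI-labelled HDL at 10 µg/mL final / Timing: compound with DiI-HDL co-incubation, 3 h at 37 °C / Technique: bottom-read cell fluorescence after medium removal, ex 550/em 595 nm / Measure: HDL uptake via cellular fluorescence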
CDK5 p35 inh = blocks human CDK5/p35 kinase activity; Q00535+Q15078; Recombinant CDK5/p35, ADP-Glo luminescence, 60 min; inhibition, % at 10 µM; 0.01% of 330,000 active;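 active = highest replicate inhibition of at least 50% and at least 75% of replicates reaching 50%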;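 also: plate controls were DMSO neutral control for no effect and GW8510 at 10 µM for full effect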
dFosB act-1 = activators of mouse delta FosB homodimer. 0.99% of 340,000 active. P13346. purified delta FosB, TAMRA-CDK5 oligo fluorescence polarization; percent of positive-control signal above neutral wells. activation, % at 25 µM;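 active = mean activation above about 17%, with every replicate also reaching it, limit read from the data, passing the limit was not always enough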
Target sequence (P13346 whole entry, looked up): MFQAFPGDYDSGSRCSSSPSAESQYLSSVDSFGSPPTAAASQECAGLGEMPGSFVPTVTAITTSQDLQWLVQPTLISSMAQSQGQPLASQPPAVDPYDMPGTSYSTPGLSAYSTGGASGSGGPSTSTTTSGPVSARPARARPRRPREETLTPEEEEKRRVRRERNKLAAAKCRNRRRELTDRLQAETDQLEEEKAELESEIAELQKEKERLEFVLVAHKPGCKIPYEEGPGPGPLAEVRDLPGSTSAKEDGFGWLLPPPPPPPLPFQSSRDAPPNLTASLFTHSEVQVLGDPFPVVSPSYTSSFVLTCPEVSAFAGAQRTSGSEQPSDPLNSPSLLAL
dFosB act-2 = delta FosB (mouse) homodimer activation. purified delta FosB, TAMRA-CDK5 oligo fluorescence polarization; normalised: neutral wells 0, positive control 100. 2,400 tested, under 10 active. activation, % at 24.9 µM. shares compounds with dFosB act-1;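 active = highest replicate activation at or above 34% and every replicate reaching that threshold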;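 also: higher polarization means more probe DNA bound by delta FosB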
* = called active by the depositor. A selection: hits, their analogues and other compounds. The true share with any hit is near 2.1%.

`COc1cc(NC(=O)c2ccc3c(=O)n(Cc4ccco4)c(=S)[nH]c3c2)cc(OC)c1OC` gave PKA-R2B activ 10.9, PKA-R1A activ 3.5, CDK5 p35 inh -3.2, dFosB act-1 30.8* and dFosB act-2 -1.3.
`CC(C)N1CCc2c(sc(NC(=O)c3nc4ccccc4s3)c2C(N)=O)C1` gave SR-BI DiI inh 2.0, PKA-R2B activ 10.1, PKA-R1A activ 3.7, SR-BI uptake up -2.0, CDK5 p35 inh 3.3 and dFosB act-1 -28.7.
Screening CSc1ccc(-c2sc(Nc3ccccc3)n[n+]2-c2ccc(F)cc2)cc1 returned SR-BI DiI inh -6.7, PKA-R2B activ -0.2, PKA-R1A activ -8.5, SR-BI uptake up 6.7, CDK5 p35 inh 1.5, dFosB act-1 23.4* and dFosB act-2 5.9.
Screening CC(=O)c1ccc(NC(=O)c2ccc(-n3cnnn3)cc2)cc1 returned SR-BI DiI inh 8.2, PKA-R2B activ 4.0, PKA-R1A activ -5.1, SR-BI uptake up -8.2, CDK5 p35 inh 1.8, dFosB act-1 24.0* and dFosB act-2 1.5.
For CCOc1ccccc1N(C)C(=O)Cn1ncc2c([nH]c3ccc(C)cc32)c1=O the results were SR-BI DiI inh 8.0, PKA-R2B activ -5.7, PKA-R1A activ -3.9, SR-BI uptake up -8.0, CDK5 p35 inh -0.8 and dFosB act-1 -13.4.
COc1cc(/C=N/N(c2ccccc2)c2ccccc2)ccc1O was read as SR-BI DiI inh 12.2, PKA-R2B activ -4.6, PKA-R1A activ -2.1, SR-BI uptake up -12.2, CDK5 p35 inh -0.2 and dFosB act-1 -1.0.
Screening S=c1nc(NCc2cccc(Cl)c2)c2ccccc2[nH]1 returned SR-BI DiI inh 14.4, PKA-R2B activ -4.6, PKA-R1A activ -7.6, SR-BI uptake up -14.4, CDK5 p35 inh 1.1, dFosB act-1 45.3* and dFosB act-2 0.4.
For CCc1nnc(NC(=O)Nc2ccc(Cl)cc2)s1 the results were SR-BI DiI inh 26.1, PKA-R2B activ -0.4, PKA-R1A activ -10.1, SR-BI uptake up -26.1, CDK5 p35 inh -0.5 and dFosB act-1 -0.4.
`COc1ccc2nc(NC(=O)C3CCCN(S(=O)(=O)c4cccc5nsnc45)C3)sc2c1` (configuration not stated) gave SR-BI DiI inh 53.0, PKA-R2B activ -3.0, PKA-R1A activ -7.2, SR-BI uptake up -53.0, CDK5 p35 inh -1.0, dFosB act-1 24.6* and dFosB act-2 -1.4.
For CC(=O)c1ccc(S(=O)(=O)Nc2ccc(-n3cnnn3)cc2)cc1 the results were SR-BI DiI inh -0.7, PKA-R2B activ -2.9, PKA-R1A activ -9.4, SR-BI uptake up 0.7, CDK5 p35 inh -1.6 and dFosB act-1 -6.1.
CCOc1ccc(CNC(=O)CCC(=O)n2ncc3ccc(Cl)cc32)cc1 was read as SR-BI DiI inh 1.4, PKA-R2B activ 0.0, PKA-R1A activ -8.2, SR-BI uptake up -1.4, CDK5 p35 inh -3.5 and dFosB act-1 -0.2.
Screening CCN1CCN(c2nc3c(C)cccn3c(=O)c2/C=C(\C#N)S(=O)(=O)c2ccc(Cl)cc2)CC1 returned SR-BI DiI inh 22.4, PKA-R2B activ 5.7, PKA-R1A activ -4.0, SR-BI uptake up -22.4, CDK5 p35 inh 1.8, dFosB act-1 48.3* and dFosB act-2 -2.2.
COc1ccc(C(C)(C)C)cc1NC(=O)c1cc(S(=O)(=O)N(C)C)ccc1N1CCCC1 was read as SR-BI DiI inh -36.9, PKA-R2B activ 4.2, PKA-R1A activ -5.5, SR-BI uptake up 36.9, CDK5 p35 inh -0.4 and dFosB act-1 -7.4.
O=C(CN1C(=O)NC2(CCc3ccccc3C2)C1=O)Nc1ccc(Cl)cc1F (configuration not stated) was read as SR-BI DiI inh -19.4, PKA-R2B activ 8.9, PKA-R1A activ -10.4, SR-BI uptake up 19.4, CDK5 p35 inh 1.5, dFosB act-1 40.1* and dFosB act-2 -8.2.
Screening CCOc1ccc(CNC(=O)Cn2c(=O)c3cccn3c3ccccc32)cc1 returned SR-BI DiI inh -10.1, PKA-R2B activ 6.1, PKA-R1A activ -15.7, SR-BI uptake up 10.1, CDK5 p35 inh -0.1, dFosB act-1 41.3* and dFosB act-2 -0.8.
`COc1cc(C(=O)NCC2CCCO2)ccc1OCc1ccccc1Cl` (configuration not stated) gave SR-BI DiI inh inconclusive, PKA-R2B activ -19.1, PKA-R1A activ 2.8, SR-BI uptake up -74.1, CDK5 p35 inh 1.3 and dFosB act-1 -14.3.
Screening Cc1ccnc(NC(=O)COc2ccc3c(c2)CCC3)c1 returned SR-BI DiI inh -17.3, PKA-R2B activ -2.7, PKA-R1A activ -5.3, SR-BI uptake up 17.3, CDK5 p35 inh 2.3 and dFosB act-1 1.4.
`Fc1ccc(NC(=S)NN=Cc2ccccc2Cl)cc1` gave SR-BI DiI inh 18.2, PKA-R2B activ -9.9, PKA-R1A activ -9.0, SR-BI uptake up -18.2, CDK5 p35 inh 0.4 and dFosB act-1 -3.0.
Screening COc1ccc(/C=C/C(=O)OCC(=O)NCCNC(=O)COC(=O)/C=C/c2ccc(OC)cc2)cc1 returned SR-BI DiI inh 30.7, PKA-R2B activ 3.3, PKA-R1A activ 1.2, SR-BI uptake up -30.7, CDK5 p35 inh -0.9 and dFosB act-1 2.4.
`COc1ccc2cc3cc(C(=O)NCc4ccc5c(c4)OCO5)oc3nc2c1` gave SR-BI DiI inh -0.3, PKA-R2B activ 8.0, PKA-R1A activ 0.4, SR-BI uptake up 0.3, CDK5 p35 inh 0.2, dFosB act-1 17.1* and dFosB act-2 -1.1.
Screening O=C(COc1ccc(F)cc1F)N1CCCCCCC1 returned SR-BI DiI inh -20.5, PKA-R2B activ 1.2, PKA-R1A activ -6.4, SR-BI uptake up 20.5, CDK5 p35 inh -0.2 and dFosB act-1 2.5.
`O=C(NNC(=O)c1ccccc1Cl)c1ccc(-n2cncn2)c([N+](=O)[O-])c1` gave SR-BI DiI inh -15.8, PKA-R2B activ -8.2, PKA-R1A activ -1.3, SR-BI uptake up 15.8, CDK5 p35 inh -2.5 and dFosB act-1 -1.4.
Screening Cc1cc(NS(=O)(=O)c2ccc(NC(=O)c3cc(-c4cccnc4)nc4ccc(Cl)cc34)cc2)no1 returned SR-BI DiI inh 7.4, PKA-R2B activ 0.8, PKA-R1A activ 2.7, SR-BI uptake up -7.4, CDK5 p35 inh 1.0 and dFosB act-1 -4.2.
